# Laboratory results from ChEMBL document CHEMBL1142359 (J Med Chem, 2008).
# Assays:
# [1] = Elimination half life in intra arterially dosed monkey; settings: rhesus monkey, in vivo
# [2] = Fraction unbound in human serum at 10 uM
# [3] = Volume of distribution at steady state in rat; settings: in vivo
# in vivo = settings: rat, po, 1 mg/kg
# [4] = Oral bioavailability in rat; settings: in vivo
# [5] = Permeability across human Caco-2 cells
# [6] = Elimination half life in intra arterially dosed dog; settings: in vivo
# [7] = Clearance in rat at 1 mg/kg, po after 1.7 hrs; settings: in vivo
# [8] = biological target: T1, Sodium/glucose cotransporter 2 (Rattus norvegicus, UniProt P53792); experiment: Inhibition of rat SGLT2 expressed in CHO cells assessed as inhibition of [14C]AMG accumulation
# T1 sequence (P53792 whole entry): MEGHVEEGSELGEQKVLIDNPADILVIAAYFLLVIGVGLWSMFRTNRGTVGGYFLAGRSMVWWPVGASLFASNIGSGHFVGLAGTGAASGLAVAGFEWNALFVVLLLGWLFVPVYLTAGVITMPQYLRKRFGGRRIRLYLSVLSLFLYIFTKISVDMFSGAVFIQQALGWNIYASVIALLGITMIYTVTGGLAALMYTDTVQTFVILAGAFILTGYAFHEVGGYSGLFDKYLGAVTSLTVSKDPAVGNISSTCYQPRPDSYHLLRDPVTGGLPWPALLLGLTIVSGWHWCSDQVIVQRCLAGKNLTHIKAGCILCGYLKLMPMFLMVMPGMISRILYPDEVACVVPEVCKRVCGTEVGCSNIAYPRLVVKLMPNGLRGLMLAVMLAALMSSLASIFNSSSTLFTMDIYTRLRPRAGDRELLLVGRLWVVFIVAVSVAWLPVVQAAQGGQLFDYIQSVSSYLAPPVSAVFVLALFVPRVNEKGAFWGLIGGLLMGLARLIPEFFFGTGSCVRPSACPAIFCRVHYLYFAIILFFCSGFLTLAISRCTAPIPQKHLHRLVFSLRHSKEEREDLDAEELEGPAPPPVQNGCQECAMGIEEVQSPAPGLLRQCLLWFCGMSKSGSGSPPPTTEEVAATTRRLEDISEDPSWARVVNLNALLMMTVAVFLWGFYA
# [9] = Fraction unbound in rat serum at 10 uM
# [10] = Elimination half life in intra arterially dosed rat; settings: in vivo
# [11] = biological target: T2, Solute carrier family 2, facilitated glucose transporter member 4 (Homo sapiens) (UniProt P14672); settings: 20 uM
# T2 sequence (whole entry): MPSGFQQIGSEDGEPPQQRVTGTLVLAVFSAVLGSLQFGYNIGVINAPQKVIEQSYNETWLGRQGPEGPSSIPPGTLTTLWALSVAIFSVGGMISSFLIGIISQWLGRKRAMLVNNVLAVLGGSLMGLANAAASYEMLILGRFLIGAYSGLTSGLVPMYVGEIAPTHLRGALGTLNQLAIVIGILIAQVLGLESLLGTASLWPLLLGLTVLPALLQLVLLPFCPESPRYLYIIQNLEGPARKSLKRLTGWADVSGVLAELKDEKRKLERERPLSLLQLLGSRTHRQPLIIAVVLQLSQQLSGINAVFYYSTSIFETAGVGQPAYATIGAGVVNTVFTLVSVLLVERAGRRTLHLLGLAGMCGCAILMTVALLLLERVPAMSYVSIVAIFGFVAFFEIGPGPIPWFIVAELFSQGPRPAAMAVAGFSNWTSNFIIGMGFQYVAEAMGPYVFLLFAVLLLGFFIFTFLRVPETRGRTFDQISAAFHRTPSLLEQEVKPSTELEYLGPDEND
# [12] = biological target: T3, Solute carrier family 2, facilitated glucose transporter member 1 (Homo sapiens) (UniProt P11166); settings: 20 uM
# T3 sequence (whole entry): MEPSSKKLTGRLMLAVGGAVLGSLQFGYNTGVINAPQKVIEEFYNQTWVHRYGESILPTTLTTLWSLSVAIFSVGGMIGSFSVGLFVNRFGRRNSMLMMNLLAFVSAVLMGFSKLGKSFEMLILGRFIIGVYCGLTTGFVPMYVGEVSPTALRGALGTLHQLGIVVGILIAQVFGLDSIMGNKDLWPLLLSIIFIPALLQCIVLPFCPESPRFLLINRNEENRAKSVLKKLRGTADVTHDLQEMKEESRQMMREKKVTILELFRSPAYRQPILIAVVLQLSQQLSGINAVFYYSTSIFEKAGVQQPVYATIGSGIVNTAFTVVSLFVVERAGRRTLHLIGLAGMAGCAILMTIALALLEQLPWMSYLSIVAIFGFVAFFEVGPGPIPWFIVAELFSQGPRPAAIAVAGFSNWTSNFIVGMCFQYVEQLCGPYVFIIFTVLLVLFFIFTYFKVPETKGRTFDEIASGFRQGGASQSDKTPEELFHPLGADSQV
# [13] = biological target: T4, Sodium/glucose cotransporter 2 (Homo sapiens, UniProt P31639); experiment: Inhibition of human SGLT2 expressed in CHO cells assessed as inhibition of [14C]AMG accumulation; assay type: cell-based
# T4 sequence (P31639 whole entry): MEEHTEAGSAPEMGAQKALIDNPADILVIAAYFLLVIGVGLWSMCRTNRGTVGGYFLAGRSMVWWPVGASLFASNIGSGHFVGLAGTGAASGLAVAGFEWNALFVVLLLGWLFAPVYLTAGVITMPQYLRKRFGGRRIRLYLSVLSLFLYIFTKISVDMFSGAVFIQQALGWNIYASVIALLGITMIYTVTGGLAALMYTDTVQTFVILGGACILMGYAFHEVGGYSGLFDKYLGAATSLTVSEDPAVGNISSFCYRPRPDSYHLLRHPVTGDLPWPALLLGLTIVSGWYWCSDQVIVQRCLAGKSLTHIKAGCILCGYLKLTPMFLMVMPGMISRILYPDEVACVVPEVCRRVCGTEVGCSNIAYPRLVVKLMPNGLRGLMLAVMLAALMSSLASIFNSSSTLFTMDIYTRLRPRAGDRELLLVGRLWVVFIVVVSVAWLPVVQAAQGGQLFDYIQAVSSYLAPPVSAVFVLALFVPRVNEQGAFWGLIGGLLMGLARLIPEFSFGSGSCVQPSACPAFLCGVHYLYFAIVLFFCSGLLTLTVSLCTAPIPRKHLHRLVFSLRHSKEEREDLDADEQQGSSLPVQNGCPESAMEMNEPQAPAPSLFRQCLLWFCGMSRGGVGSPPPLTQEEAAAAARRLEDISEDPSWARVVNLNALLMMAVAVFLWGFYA
# Outline: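 Radiolabeled α-methyl-D-glucopyranoside accumulation in Chinese hamster ovary cells stably expressing human or rat SGLT2. EC50 is taken as inhibition of that uptake. The assay was run in protein-free buffer, and n is given per value.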
structure (smiles),measurement,setting,value
CCOc1ccc(Cc2cc([C@@H]3O[C@H](CO)[C@@H](O)[C@H](O)[C@H]3O)ccc2Cl)cc1 [DAPAGLIFLOZIN],half-life,[1],3 h
same,fraction unbound at 10 µM,[2],0.04
same,Vd,[3],1.6 L/kg
same,Cmax at 1.7 h,in vivo,600 ng/mL
same,bioavailability,[4],84%
same,Papp,[5],> 15 ×10⁻⁶ cm/s
same,half-life,[6],7.4 h
same,CL/F at 1.7 h,[7],4.8 mL/min/kg
same,EC50,[8],3 nM
same,fraction unbound at 10 µM,[9],0.03
same,half-life,[10],4.6 h
same,inhibition,[11],8%
same,inhibition,[12],8%
COc1ccc(Cc2ccccc2O[C@@H]2O[C@H](CO)[C@@H](O)[C@H](O)[C@H]2O)cc1 [SERGLIFLOZIN A],EC50,[13],9.2 nM
CCNC(=O)c1c(O)c(Cc2ccc(OC)cc2)cc([C@@H]2O[C@H](CO)[C@@H](O)[C@H](O)[C@H]2O)c1O,EC50,[13],1300 nM
Cc1cc(O)c(C(=O)CCc2ccc3occc3c2)c(O[C@@H]2O[C@H](CO)[C@@H](O)[C@H](O)[C@H]2O)c1,EC50,[13],6.6 nM
